{
  "source": "ChEMBL document CHEMBL5649170",
  "about": "“Sustained microglial depletion with CSF1R inhibitor impairs parenchymal plaque development in an Alzheimer's disease model” (Nat Commun, 2019)",
  "key": {"Mus musculus [1]": {"test_system": "Mus musculus", "experiment": "Antialzheimer activity in mouse harboring CX3CR1-GFP+/- assessed as microglial elimination in brain at 600 ppm administered as chow for 7 days relative to control", "type": "functional", "conditions": "route po, time 7 day"}, "Mus musculus [2]": {"test_system": "Mus musculus", "experiment": "Antialzheimer activity in 5XFAD mouse assessed as microglial numbers by measuring number of Iba positive cells per FOV in somatosensory cortex at 75 ppm administered as rodent chow starting from 1.5 months and measured after 5 months by immunolabeling based confocal microscopic analysis (reference value: 281 to 613)", "type": "functional", "conditions": "route po, time 3.5 months, 2555 h", "procedure,_shortened": "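5xFAD mice fed PLX3397 at 75 ppm in AIN-76A chow from 1.5 to 5 months of age; retrosplenial and somatosensory cortex sections stained with Thio-S and immunolabeled for IBA1; confocal imaging, IBA1+ cells and plaques quantified per region; two-tailed independent t-test, n = 4–5 per group, mean ± SEM.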"}, "[3]": {"biological_target": "Serine/threonine-protein kinase Sgk2 (Homo sapiens, UniProt Q9HBY8)", "experiment": "Inhibition of SGK2 (unknown origin)"}, "[4]": {"experiment": "Effect on Csf1r RPKM gene expression in wild type mouse cortex at 1200 ppm administered as rodent chow starting from 1.5 months and measured after 7 months by RNA-Seq analysis (reference value: 18.302 to 19.220 RPKM)", "type": "functional", "conditions": "route po, time 5.5 months, 4015 h"}, "[5]": {"biological_target": "T1, Macrophage colony-stimulating factor 1 receptor (Mus musculus) (UniProt P09581)", "T1 sequence (whole entry)": "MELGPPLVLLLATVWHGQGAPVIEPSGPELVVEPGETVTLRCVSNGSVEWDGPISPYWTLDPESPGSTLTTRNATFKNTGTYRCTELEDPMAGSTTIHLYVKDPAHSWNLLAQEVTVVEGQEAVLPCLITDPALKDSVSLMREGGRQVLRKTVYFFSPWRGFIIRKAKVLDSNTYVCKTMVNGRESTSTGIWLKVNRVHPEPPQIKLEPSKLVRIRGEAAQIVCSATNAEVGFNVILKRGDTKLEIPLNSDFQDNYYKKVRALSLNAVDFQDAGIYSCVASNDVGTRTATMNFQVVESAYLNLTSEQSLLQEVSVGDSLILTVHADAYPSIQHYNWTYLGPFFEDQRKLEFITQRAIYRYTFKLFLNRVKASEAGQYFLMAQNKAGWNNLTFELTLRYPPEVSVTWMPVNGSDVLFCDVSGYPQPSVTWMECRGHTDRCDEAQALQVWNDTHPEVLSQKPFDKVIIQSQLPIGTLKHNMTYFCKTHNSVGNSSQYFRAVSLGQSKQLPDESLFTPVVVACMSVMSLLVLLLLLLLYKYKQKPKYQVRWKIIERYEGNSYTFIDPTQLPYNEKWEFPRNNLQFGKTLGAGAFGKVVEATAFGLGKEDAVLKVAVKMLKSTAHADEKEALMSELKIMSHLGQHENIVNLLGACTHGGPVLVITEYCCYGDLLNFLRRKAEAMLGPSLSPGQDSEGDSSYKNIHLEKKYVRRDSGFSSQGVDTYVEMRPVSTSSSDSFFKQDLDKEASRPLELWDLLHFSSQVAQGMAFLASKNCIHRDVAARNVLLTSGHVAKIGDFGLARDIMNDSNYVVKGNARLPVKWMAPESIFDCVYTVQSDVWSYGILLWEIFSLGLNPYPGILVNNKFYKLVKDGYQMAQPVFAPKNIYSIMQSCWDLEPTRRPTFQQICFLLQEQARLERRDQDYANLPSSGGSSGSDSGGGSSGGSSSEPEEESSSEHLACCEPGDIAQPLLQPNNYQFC", "experiment": "In vivo inhibition of CSF1R in wildtype mouse assessed as number of S100bteta positive cells per FOV in […] cortex at 1200 ppm administered as rodent chow for 10 to 24 weeks by immunolabelling based confocal microscopic analysis (reference value: 296 to 337)", "type": "functional", "conditions": "route po, time 10-24 weeks"}, "Ephrin type-A receptor 2": {"biological_target": "Ephrin type-A receptor 2 (Homo sapiens, UniProt P29317)", "sequence (P29317 whole entry)": "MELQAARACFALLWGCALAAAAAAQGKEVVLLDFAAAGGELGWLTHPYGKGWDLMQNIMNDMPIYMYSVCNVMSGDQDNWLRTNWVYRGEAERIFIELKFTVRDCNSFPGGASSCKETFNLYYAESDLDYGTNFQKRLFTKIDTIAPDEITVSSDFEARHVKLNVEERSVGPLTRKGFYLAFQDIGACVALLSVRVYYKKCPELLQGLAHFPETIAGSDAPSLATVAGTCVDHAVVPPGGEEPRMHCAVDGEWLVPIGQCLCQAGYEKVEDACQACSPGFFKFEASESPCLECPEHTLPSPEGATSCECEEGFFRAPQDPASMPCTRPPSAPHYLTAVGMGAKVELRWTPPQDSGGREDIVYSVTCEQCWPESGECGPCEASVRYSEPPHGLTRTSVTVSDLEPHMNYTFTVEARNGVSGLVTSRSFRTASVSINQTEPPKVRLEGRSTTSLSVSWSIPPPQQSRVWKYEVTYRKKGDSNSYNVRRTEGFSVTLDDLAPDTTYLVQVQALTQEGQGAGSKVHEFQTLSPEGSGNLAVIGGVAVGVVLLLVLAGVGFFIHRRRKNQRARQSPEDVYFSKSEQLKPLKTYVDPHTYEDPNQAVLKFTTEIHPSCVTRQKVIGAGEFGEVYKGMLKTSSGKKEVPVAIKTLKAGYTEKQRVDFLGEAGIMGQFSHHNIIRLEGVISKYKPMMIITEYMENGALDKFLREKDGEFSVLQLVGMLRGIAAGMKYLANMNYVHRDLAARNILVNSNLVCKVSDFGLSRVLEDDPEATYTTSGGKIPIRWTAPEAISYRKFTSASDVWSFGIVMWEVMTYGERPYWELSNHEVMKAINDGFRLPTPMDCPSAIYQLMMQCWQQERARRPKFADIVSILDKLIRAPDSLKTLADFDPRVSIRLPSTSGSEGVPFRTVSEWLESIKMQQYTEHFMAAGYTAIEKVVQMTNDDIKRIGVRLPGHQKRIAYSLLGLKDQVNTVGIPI", "experiment": "Inhibition of EPHA2 (unknown origin)"}, "[6]": {"biological_target": "T1, Macrophage colony-stimulating factor 1 receptor (Mus musculus)", "experiment": "In vivo inhibition of CSF1R in wildtype mouse assessed as number of Iba1 positive cells per FOV in somatosensory cortex at 1200 ppm administered as rodent chow starting from 1.5 months to 4 months followed by compound removal and measured after 1 months by immunolabelling based confocal microscopic analysis (reference value: 304 to 351)", "type": "functional", "conditions": "route po, time 2.5 months"}, "[7]": {"biological_target": "Fibroblast growth factor receptor 2 (Homo sapiens, UniProt P21802)", "sequence (P21802 whole entry)": "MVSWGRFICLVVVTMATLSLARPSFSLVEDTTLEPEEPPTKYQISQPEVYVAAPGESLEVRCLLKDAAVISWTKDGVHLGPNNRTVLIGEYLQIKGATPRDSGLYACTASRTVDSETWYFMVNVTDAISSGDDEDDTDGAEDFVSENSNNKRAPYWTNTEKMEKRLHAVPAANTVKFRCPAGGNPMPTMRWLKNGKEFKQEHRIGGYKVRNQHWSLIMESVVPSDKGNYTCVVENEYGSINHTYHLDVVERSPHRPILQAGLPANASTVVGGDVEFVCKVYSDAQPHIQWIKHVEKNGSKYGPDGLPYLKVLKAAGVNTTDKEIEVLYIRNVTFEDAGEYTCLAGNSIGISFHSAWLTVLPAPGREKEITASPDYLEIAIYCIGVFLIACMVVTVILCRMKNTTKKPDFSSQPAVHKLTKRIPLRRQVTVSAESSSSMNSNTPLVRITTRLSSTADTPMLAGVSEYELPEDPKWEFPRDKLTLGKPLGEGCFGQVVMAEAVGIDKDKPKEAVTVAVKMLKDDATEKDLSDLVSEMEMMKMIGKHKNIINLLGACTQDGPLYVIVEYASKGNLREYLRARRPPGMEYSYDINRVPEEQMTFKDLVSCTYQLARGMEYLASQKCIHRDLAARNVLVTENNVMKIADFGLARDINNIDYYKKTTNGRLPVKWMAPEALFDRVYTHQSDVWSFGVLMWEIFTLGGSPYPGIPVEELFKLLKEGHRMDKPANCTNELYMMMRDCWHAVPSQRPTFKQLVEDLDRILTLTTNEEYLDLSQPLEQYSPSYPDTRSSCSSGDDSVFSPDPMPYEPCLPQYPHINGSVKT", "experiment": "Inhibition of FGFR2 (unknown origin)"}, "[8]": {"biological_target": "G protein-coupled receptor kinase 6 (Homo sapiens, UniProt P43250)", "experiment": "Inhibition of GRK6 (unknown origin)"}, "[9]": {"biological_target": "Homeodomain-interacting protein kinase 4 (Homo sapiens, UniProt Q8NE63)", "experiment": "Inhibition of HIPK4 (unknown origin)"}, "[10]": {"biological_target": "Dual specificity tyrosine-phosphorylation-regulated kinase 3 (Homo sapiens, UniProt O43781)", "sequence (O43781 whole entry)": "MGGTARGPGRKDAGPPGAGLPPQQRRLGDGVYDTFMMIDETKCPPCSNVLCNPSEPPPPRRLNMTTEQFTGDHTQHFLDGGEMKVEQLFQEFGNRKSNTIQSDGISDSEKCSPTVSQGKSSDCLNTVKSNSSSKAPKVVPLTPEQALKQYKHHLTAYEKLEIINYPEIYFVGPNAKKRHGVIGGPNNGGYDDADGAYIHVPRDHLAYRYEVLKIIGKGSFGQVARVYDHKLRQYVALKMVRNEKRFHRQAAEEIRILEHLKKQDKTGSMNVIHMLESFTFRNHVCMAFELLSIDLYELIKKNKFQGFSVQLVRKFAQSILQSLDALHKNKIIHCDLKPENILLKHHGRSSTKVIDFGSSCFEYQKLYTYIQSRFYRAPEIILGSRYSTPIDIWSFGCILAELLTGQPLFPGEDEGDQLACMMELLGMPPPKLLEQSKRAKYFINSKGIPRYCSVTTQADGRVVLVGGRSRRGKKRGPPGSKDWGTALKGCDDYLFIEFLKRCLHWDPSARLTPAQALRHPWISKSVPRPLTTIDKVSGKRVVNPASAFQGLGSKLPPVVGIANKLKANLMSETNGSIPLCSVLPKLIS", "experiment": "Inhibition of DYRK3 (unknown origin)"}, "Mus musculus [11]": {"test_system": "Mus musculus", "experiment": "Effect on APP processing pathway in wildtype mouse assessed as full length APP protein signal intensity in cortex at 1200 ppm administered as rodent starting from 1.5 months and measured after 7 months (reference value: 0.124 to 27.917 %)", "type": "functional", "conditions": "route po, time 5.5 months, 4015 h"}, "[12]": {"experiment": "Effect on Cst7 gene expression in 5XFAD mouse thalamus at 1200 ppm administered as rodent chow starting from 1.5 months and measured after 7 months by RNA-Seq analysis (reference value: 9.686 to 22.113 RPKM)", "type": "functional", "conditions": "route po, time 5.5 months, 4015 h"}, "SRSF protein kinase 1": {"biological_target": "SRSF protein kinase 1 (Homo sapiens, UniProt Q96SB4)", "experiment": "Inhibition of SRPK1 (unknown origin)"}, "[13]": {"biological_target": "NT-3 growth factor receptor (Homo sapiens, UniProt Q16288)", "sequence (Q16288 whole entry)": "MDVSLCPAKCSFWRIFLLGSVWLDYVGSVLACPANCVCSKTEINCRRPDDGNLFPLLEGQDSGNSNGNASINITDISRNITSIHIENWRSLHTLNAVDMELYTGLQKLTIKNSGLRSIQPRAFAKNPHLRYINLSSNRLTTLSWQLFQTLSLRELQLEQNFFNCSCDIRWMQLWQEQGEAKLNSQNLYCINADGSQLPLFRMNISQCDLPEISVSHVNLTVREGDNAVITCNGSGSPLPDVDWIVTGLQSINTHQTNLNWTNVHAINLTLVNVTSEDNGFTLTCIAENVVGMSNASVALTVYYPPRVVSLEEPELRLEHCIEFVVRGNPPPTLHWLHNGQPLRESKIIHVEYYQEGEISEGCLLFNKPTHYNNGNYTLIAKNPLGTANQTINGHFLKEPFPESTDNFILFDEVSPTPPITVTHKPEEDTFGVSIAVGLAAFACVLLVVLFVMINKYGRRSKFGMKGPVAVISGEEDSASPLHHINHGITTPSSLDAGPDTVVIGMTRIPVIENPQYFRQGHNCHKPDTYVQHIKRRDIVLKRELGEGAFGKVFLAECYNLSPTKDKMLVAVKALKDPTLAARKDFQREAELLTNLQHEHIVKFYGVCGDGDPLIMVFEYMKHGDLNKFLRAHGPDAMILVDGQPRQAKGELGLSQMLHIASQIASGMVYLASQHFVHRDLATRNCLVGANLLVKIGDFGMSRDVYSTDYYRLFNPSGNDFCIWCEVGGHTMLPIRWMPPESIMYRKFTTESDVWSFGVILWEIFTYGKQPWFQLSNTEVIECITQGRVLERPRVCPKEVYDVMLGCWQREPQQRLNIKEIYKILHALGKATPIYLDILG", "experiment": "Inhibition of NTRK3 (unknown origin)"}, "[14]": {"biological_target": "G protein-coupled receptor kinase 4 (Homo sapiens, UniProt P32298)", "sequence (P32298 whole entry)": "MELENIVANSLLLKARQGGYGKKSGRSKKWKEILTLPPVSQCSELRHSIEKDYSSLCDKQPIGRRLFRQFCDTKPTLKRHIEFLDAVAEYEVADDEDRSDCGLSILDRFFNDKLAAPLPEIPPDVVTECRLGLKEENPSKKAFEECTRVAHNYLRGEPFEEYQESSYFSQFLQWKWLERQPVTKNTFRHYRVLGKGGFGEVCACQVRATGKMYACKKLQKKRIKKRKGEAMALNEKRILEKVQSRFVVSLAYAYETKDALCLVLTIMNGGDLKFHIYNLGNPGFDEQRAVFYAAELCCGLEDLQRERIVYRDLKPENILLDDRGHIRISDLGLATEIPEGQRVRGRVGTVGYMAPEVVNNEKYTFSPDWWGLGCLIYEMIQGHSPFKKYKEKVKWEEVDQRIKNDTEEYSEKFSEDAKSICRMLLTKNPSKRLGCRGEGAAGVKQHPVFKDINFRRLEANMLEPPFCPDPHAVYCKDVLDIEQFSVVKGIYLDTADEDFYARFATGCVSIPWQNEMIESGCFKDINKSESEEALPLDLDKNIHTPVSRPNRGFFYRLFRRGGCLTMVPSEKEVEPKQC", "experiment": "Inhibition of GRK4 (unknown origin)"}, "Mus musculus [15]": {"test_system": "Mus musculus", "experiment": "Antialzheimer activity in 5XFAD mouse assessed as amyloidbeta42 level in detergent soluble cortex fraction measured per microgram protein at 1200 ppm administered as rodent chow starting from 1.5 months and measured after 7 months by ELISA (reference value: 0 to 0.239 pg)", "type": "functional", "conditions": "route po, time 5.5 months, 4015 h", "procedure,_shortened": "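PLX5622 at 1200 ppm in chow given to 5xFAD mice from 1.5 months to 4 or 7 months of age; cortex and thalamus homogenized in TPER (detergent-soluble), pellets re-homogenized in 70% formic acid and spun 100,000 g, 1 h, 4 °C (insoluble); protein by Bradford/Lowry; Aβ species measured by Meso Scale electrochemiluminescence immunoassay, normalized to protein; n = 7–8 per group at 7 months.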"}, "[16]": {"experiment": "AUC (0 to infinity) in female rat at 1.13 mg/kg, iv administered as single dose", "type": "ADME, organism-based", "conditions": "in vivo"}, "Mus musculus [17]": {"test_system": "Mus musculus", "experiment": "Prevention of Tmem119 gene upregulation in 5XFAD mouse hippocampus at 1200 ppm administered as rodent chow starting from 1.5 months and measured after 7 months by Nanostring analysis", "type": "functional, tissue-based", "conditions": "route po, time 5.5 months"}, "[18]": {"biological_target": "Tyrosine-protein kinase ABL1 (Homo sapiens, UniProt P00519)", "experiment": "Inhibition of ABL1 (unknown origin)"}, "[19]": {"biological_target": "Serine/threonine-protein kinase BRSK1 (Homo sapiens, UniProt Q8TDC3)", "experiment": "Inhibition of BRSK1 (unknown origin)"}, "[20]": {"biological_target": "Calcium/calmodulin-dependent protein kinase type 1 (Homo sapiens, UniProt Q14012)", "sequence (Q14012 whole entry)": "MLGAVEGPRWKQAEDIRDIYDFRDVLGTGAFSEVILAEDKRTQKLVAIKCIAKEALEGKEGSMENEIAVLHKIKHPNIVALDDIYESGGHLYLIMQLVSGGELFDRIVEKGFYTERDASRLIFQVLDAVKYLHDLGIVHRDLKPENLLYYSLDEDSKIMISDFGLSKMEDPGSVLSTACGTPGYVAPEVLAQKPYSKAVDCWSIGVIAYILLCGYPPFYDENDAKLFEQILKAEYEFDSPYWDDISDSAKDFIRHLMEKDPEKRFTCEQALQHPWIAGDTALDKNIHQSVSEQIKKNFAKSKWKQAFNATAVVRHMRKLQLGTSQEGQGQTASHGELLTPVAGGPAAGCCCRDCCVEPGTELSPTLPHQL", "experiment": "Inhibition of CAMK1 (unknown origin)"}, "[21]": {"biological_target": "Ribosomal protein S6 kinase alpha-5 (Homo sapiens, UniProt O75582)", "sequence (O75582 whole entry)": "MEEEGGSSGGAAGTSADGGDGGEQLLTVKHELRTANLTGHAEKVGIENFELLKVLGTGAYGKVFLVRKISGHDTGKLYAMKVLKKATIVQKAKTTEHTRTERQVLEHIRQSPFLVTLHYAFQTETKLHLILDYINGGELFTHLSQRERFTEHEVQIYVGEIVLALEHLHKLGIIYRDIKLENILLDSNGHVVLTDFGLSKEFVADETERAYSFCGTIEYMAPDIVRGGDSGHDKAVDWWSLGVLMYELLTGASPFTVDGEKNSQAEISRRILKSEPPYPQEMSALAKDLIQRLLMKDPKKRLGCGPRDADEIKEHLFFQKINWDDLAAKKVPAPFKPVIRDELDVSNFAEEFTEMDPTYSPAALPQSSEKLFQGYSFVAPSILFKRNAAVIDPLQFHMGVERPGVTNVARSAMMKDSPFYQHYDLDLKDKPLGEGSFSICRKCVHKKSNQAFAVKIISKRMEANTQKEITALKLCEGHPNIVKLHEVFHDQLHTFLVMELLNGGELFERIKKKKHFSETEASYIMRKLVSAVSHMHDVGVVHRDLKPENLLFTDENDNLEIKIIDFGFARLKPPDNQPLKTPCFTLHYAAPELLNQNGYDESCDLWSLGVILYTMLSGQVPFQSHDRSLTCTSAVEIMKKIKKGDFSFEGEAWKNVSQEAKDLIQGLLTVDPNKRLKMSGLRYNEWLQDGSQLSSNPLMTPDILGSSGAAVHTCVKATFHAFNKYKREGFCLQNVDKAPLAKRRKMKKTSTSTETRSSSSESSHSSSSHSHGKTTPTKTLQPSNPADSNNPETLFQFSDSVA", "experiment": "Inhibition of RPS6KA5 (unknown origin)"}},
  "note": "The source made the active and inactive calls. No cut-off for these calls is given here.",
  "data": [
    {"molecule": "FC(F)(F)c1ccc(CNc2ccc(Cc3c[nH]c4ncc(Cl)cc34)cn2)cn1", "note": "[PEXIDARTINIB]", "values": [
      {"measurement": "Activity", "setting": "Mus musculus [1]", "result": ">99", "unit": "%"},
      {"measurement": "Activity", "setting": "Mus musculus [2]", "result": 345}
    ]},
    {"molecule": "COc1ncc(F)cc1CNc1ccc(Cc2c[nH]c3ncc(C)cc23)c(F)n1", "note": "[PLX-5622]", "values": [
      {"measurement": "IC50", "setting": "[3]", "result": "> 1000", "unit": "nM"},
      {"measurement": "Activity", "setting": "[4]", "result": 0.073, "unit": "RPKM"},
      {"measurement": "Activity", "setting": "[5]", "result": 269},
      {"measurement": "IC50", "setting": "Ephrin type-A receptor 2", "result": "> 1000", "unit": "nM"},
      {"measurement": "Activity", "setting": "[6]", "result": 108},
      {"measurement": "IC50", "setting": "[7]", "result": "> 1000", "unit": "nM"},
      {"measurement": "IC50", "setting": "[8]", "result": "> 1000", "unit": "nM"},
      {"measurement": "IC50", "setting": "[9]", "result": "> 1000", "unit": "nM"},
      {"measurement": "IC50", "setting": "[10]", "result": "> 1000", "unit": "nM"},
      {"measurement": "Activity", "setting": "Mus musculus [11]", "result": 0.823, "unit": "%"},
      {"measurement": "Activity", "setting": "[12]", "result": 0.096, "unit": "RPKM"},
      {"measurement": "IC50", "setting": "SRSF protein kinase 1", "result": "> 1000", "unit": "nM"},
      {"measurement": "IC50", "setting": "[13]", "result": "> 1000", "unit": "nM"},
      {"measurement": "IC50", "setting": "[14]", "result": "> 1000", "unit": "nM"},
      {"measurement": "Activity", "setting": "Mus musculus [15]", "result": 0, "unit": "pg"},
      {"measurement": "AUC(0-inf)", "setting": "[16]", "result": 5110, "unit": "ng·h/mL"},
      {"measurement": "Activity", "setting": "Mus musculus [17]", "result": "Active"},
      {"measurement": "IC50", "setting": "[18]", "result": "> 1000", "unit": "nM"},
      {"measurement": "IC50", "setting": "[19]", "result": "> 1000", "unit": "nM"},
      {"measurement": "IC50", "setting": "[20]", "result": "> 1000", "unit": "nM"},
      {"measurement": "IC50", "setting": "[21]", "result": "> 1000", "unit": "nM"}
    ]}
  ]
}
